Source: PubChem
SENP8 block-1 = blocks the human protease SENP8; purified SENP8, Z-RLRGG-aminoluciferin cleavage, luminescence; AID 2540; Q96LD8; inhibition, % at 10 µM; 330,000 compounds, 1.2% hits; in the data active = inhibition above about 50%
CendR NRP1 mod = alters CendR peptide binding to human NRP-1; O14786; FAM-RPARPAR peptide binding to NRP-1, fluorescence polarization; inhibition, % at 25 µM; 360,000 compounds, 0.85% hits; AID 602438;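 active = inhibition or corrected inhibition above about 18%, plus a signal ratio from 0.5 to 1.5, limit read from the data, passing the limit was not always enough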
SENP6 inh = blocks the human protease SENP6; Q9GZR1; Recombinant SENP6 catalytic domain, aminoluciferin luminescence; inhibition, % at 10 µM; 330,000 compounds, 1.8% hits; AID 2599;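 active = inhibition above about 50% at the single tested dose, limit read from the data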;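 note: plate controls were DMSO wells with enzyme for no effect and DMSO wells lacking enzyme for full effect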
SENP1 inh = SENP1 (human) catalytic domain inhibition; inhibition, % at 10 µM; recombinant SENP1 catalytic domain, CyPet-SUMO1-YPet FRET cleavage; Q9P0U3; 360,000 compounds, 0.21% hits; AID 624204;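 active = inhibition at least 30% at 10 µM, raw YFP signal under a set limit, fluorescence ratio 0.5 to 1.5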;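 note: 0% = enzyme with DMSO and 100% = no enzyme wells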
Target sequence (Q9P0U3 419-644 limits assumed): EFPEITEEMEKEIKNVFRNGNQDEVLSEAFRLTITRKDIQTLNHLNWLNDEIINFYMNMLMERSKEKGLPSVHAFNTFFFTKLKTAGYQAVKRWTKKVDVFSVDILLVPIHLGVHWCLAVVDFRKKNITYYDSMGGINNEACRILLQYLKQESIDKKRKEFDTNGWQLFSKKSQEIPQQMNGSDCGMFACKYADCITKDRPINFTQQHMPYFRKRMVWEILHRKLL
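Assay system – human recombinant His6-tagged SENP1 catalytic domain enzyme · Input – SENP1 enzyme, 20 pM final · Buffer or medium – Tris pH 8 buffer plus EDTA, NaCl, BME, BSA, NP40, catalase · Schedule – 50 min reaction at room temperature · Technique – FRET read of cyan and yellow fluorescence · Control set – no-enzyme wells low, DMSO-plus-enzyme wells high control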
SENP8 block-2 = blocks human SENP8 cleavage of Nedd8 substrate | Q96LD8 | recombinant SENP8, Nedd8 substrate fluorescence | inhibition, % at 20 µM | 360,000 compounds, 0.64% hits | AID 602440; in the data active = inhibition mostly above about 40%, no sharp cut-off; inactive = mostly below about 27%
SENP7 inh = inhibitors of human SENP7 protease | recombinant SENP7, Z-RLRGG-aminoluciferin luminescence, 40 min | inhibition, % at 5 µM | 330,000 compounds, 1.5% hits | AID 434973;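 active = inhibition above about 50% at the single test dose, limit read from the data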;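 note: plate controls were DMSO with enzyme for no effect and no enzyme buffer wells for full effect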
SENP8 confirm = confirmation of human SENP8 protease inhibitors; 6,200 compounds, 40% hits; inhibition, % at 12.5 µM; AID 488912; Recombinant SENP8, Z-RLRGG-aminoluciferin luminescence, 60 min; shares compounds with SENP7 inh;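 active = mean inhibition across replicates above about 50%, limit read from the data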
SENP6 confirm = human SENP6 inhibition, confirmed. shares compounds with SENP7 inh. recombinant SENP6, Z-RLRGG-aminoluciferin luminescence. inhibition, % at 12.5 µM. 6,200 compounds, 58% hits
SENP7 conf = confirmation of human SENP7 protease inhibitors; shares compounds with SENP7 inh; recombinant SENP7, Z-RLRGG-aminoluciferin luminescence, 40 min; inhibition, % at 12.5 µM; 6,200 compounds, 69% hits; AID 488917
Casp3 SENP sel = caspase-3 inhibition (SENP selectivity assay); inhibition, % at 12.5 µM; 6,200 compounds, 60% hits; purified caspase-3, Z-DEVD-aminoluciferin luminescence, 60 min; shares compounds with SENP7 inh;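 active = mean inhibition above about 50%, limit read from the data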;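 note: plate controls were enzyme with DMSO for no effect and wells without caspase-3 for full effect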
Target sequence (P42574 28-227 limits assumed): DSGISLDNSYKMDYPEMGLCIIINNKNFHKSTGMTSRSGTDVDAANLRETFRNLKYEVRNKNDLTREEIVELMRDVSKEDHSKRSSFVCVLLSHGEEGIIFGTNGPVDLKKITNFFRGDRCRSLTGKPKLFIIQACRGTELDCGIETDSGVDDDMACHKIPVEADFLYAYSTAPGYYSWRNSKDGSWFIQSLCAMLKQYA
SENP luc ctr = interferes with luciferase luminescence in SENP counter-screen. shares compounds with SENP7 inh. Pre-incubated SENP8/Z-RLRGG-aminoluciferin, luciferase luminescence interference. inhibition, % at 12.5 µM. 6,200 compounds, 39% hits;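 active = mean inhibition above about 50% when retested at one dose, limit read from the data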;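 note: plate controls were DMSO wells with completed reaction for no effect and substrate without enzyme for full effect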
* = called active by the depositor; · = no result given. In the library only some 3.3% were active in any assay of this set; here they are far more common.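 Rule for the calls, unless noted: active = mean inhibition above about 50% in the one-dose retest (limit read from the data); inactive = the rest.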

SMILES	SENP8 block-1	CendR NRP1 mod	SENP6 inh	SENP1 inh	SENP8 block-2	SENP7 inh	SENP8 confirm	SENP6 confirm	SENP7 conf	Casp3 SENP sel	SENP luc ctr
O=C(NCC(=O)N1CCCC(C(F)(F)F)C1)c1ccco1 (configuration not stated)	2.3	6.8	3.3	-1.6	6.3	-0.7	·	·	·	·	·
CC1(Oc2ccc(CC#N)cc2)CCN(Cc2ccc(-n3ccnc3)cc2)C1 (configuration not stated)	·	14.7	·	-0.5	24.5	·	·	·	·	·	·
CCOC(=O)c1c(CN(C)C)n(C)c2c(O)c(N=NC(N)=O)c3ccc(Br)cc3c12	34.3	12.8	67.8*	2.2	79.2*	10.0	16.1	40.0	28.0	7.5	1.4
Cc1cc(C)n2nc(C(=O)OCC(=O)N(CC(C)C)C3CCS(=O)(=O)C3)nc2n1 (configuration not stated)	-2.2	13.4	6.7	0.1	11.9	1.4	·	·	·	·	·
COc1cccc(C(=O)/C=C/Nc2ccc(S(=O)(=O)Nc3onc(C)c3C)cc2)c1	78.3*	-6.3	88.3*	-5.4	-1.7	58.4*	67.8*	66.9*	86.2*	68.5*	24.6
O=C(/C=C/c1ccc(OC2CSC2)cc1)c1ccccc1	53.9*	-131.0	37.8	1.0	11.3	55.3*	-1.6	14.7	6.0	-7.1	25.6
CCOC(=O)C1(C)CCCN(C(=O)c2cc(OC)c(OC)c(OC)c2)C1 (configuration not stated)	·	5.1	·	1.4	21.0	·	·	·	·	·	·
CC(=O)C1C=CC(C)(C(=O)O)C2C=C(C)C(=O)C(C)(O)C12 (configuration not stated)	·	11.1	·	3.8	14.3	·	·	·	·	·	·
CCCCOC(=O)c1ccc(OC(=O)c2cccnc2)cc1	-15.7	-18.3	-17.2	1.9	20.0	9.4	·	·	·	·	·
CCO[C@H]1C[C@@H](c2ccc(CC)cc2)N(S(=O)(=O)c2ccc(C)cc2)C2CC(c3ccc(CC)cc3)N(S(=O)(=O)c3ccc(C)cc3)CC21 (some centres not stated)	·	9.8	·	0.5	16.1	·	·	·	·	·	·
COc1ccc(OCC(=O)Nc2nccs2)cc1	62.4*	-12.3	26.2	0.3	12.7	82.6*	77.6*	79.1*	95.4*	92.9*	79.1*
O=c1oc2cc(O)ccc2c2oc3cc(O)ccc3c12	69.2*	-8.2	73.6*	-161.3	-375.5	6.7	44.7	50.0	89.3*	62.7*	12.4
CCOc1ccc2nc(NC(=O)CSc3cn[nH]n3)sc2c1	14.6	-12.3	67.0*	-0.1	10.6	1.5	34.7	30.4	50.3*	40.7	48.9
C1=CC2=NC34CCCCC3CC3=C(CCCC3)N4C2=CC1=NC1CCCCC1 (configuration not stated)	13.4	-17.2	51.2*	-21.1	25.4	2.5	-25.0	-17.3	-10.8	-11.1	-7.2
COC(=O)c1cccc(CSc2nc3ccccc3[nH]2)c1	46.6	-6.1	64.5*	1.8	18.9	72.3*	49.8	50.1*	83.4*	64.3*	68.0*
Cc1ccc(S(=O)(=O)Cn2nnnc2C(C(C)C)N2CCSCC2)cc1 (configuration not stated)	-11.3	5.3	-1.6	3.5	15.1	-10.4	·	·	·	·	·
N#CC(Cc1ccc(OC(F)F)cc1)c1nc2ccccc2[nH]1 (configuration not stated)	79.9*	13.1	92.7*	-6.5	-21.5	64.1*	91.5*	90.8*	99.9*	88.0*	90.8*
COc1ccc(C(=O)/C=C(\C)Nc2ccc(NC(C)=O)cc2)cc1	4.4	4.7	10.6	-0.1	20.6	10.5	·	·	·	·	·
CCOC(=O)/C(C#N)=C(C)/C=C1\Sc2ccccc2N1CC	1.6	129.8	-5.0	-29.7	28.1	-2.3	·	·	·	·	·
CC(C)n1c(/N=C/c2c[nH]c3ccccc23)nc2ccccc21	-9.7	10.4	1.4	-4.7	20.8	8.5	·	·	·	·	·
